Measurements from different studies.
Each line is one published result; the experiments were not run side by side.
Target: Cyclin-dependent kinase 16 (CDK16, Homo sapiens, UniProt Q00536)

Structure (SMILES)	test	conditions	remaining binding [%]
CN(C)c1nccc(-c2cnn3ncccc23)n1	binding	1 µM	100
O=C(NCC1CCOCC1)c1n[nH]cc1NC(=O)c1c(F)cccc1F	binding, competition with immobilised ligand	1 µM	57
CNCc1ccccc1-c1csc([C@H](C)Nc2nc(C)nc3cc(OC)c(OC)cc23)c1	cell-free assay, competition with immobilised ligand	1 µM	83
C[C@H]1CCN(c2nccc(-c3cnn4ncccc34)n2)C1	binding	1 µM	95
Cc1cnc(Nc2ccc(C(=O)N3CCC(N4CCCC4)CC3)cc2)nc1-c1cc2ccccc2s1	binding, competition with immobilised ligand	1 µM	3.9
O=C(NC[C@@H]1[C@H]2CN(C(=O)OCc3cc(C(F)(F)F)cc(C(F)(F)F)c3)C[C@@H]12)c1ccc2[nH]nnc2c1	cell-free assay, competition with immobilised ligand	1 µM	100
O=C(NCCCN1CCOCC1)c1ccc(Nc2ncc(Cl)c(-c3ccc(Cl)s3)n2)cc1	binding, competition with immobilised ligand	1 µM	23
CN(c1ccnc(CNc2nc(Nc3ccc4c(c3)CC(=O)N4)ncc2C(F)(F)F)n1)S(C)(=O)=O	cell-free assay, competition with immobilised ligand	1 µM	82
C[C@@H](c1ccc(-n2cnc3c(N)ncnc32)cc1)N1CCc2nn(C)c(Cc3ccccc3)c2C1=O	binding, competition with immobilised ligand	0.1 µM	67
O=C(c1ccc(Nc2ncc(Cl)c(-c3cc4ccccc4s3)n2)cc1)N1CCC(N2CCCC2)CC1	binding, competition with immobilised ligand	1 µM	0.7
CC(C)CC(=O)N1CCc2nc(-c3ccc(Br)cc3)nc(N(C)Cc3ccccc3)c2C1	cell-free assay, competition with immobilised ligand	0.1 µM	100
CCN1CCN(Cc2ccc(C(=O)Nc3ccc(C)c(Oc4ccc5c(c4)CC(=O)N5)c3)cc2C(F)(F)F)CC1	binding, competition with immobilised ligand	1 µM	100
Cc1noc([C@H]2C[C@@H](c3ccc(C(F)(F)F)cc3)CN(C(=O)N3CCS(=O)(=O)C3)C2)n1	cell-free assay, competition with immobilised ligand	1 µM	100
N#Cc1ccccc1CSc1nnc2c(n1)[nH]c1ccccc12	binding, competition with immobilised ligand	10 µM	100
CSc1cccnc1N1CCN(Cc2nc3ccccc3[nH]2)CC1	cell-free assay, competition with immobilised ligand	1 µM	81
COc1ccnn2ncc(-c3ccnc(N(C)C)n3)c12	binding	1 µM	100
CNC(=O)[C@@H]1CC[C@@H](n2c(-c3ccc4cnccc4c3)nc3ccc(C(=O)NCc4cccc(C(N)=O)c4)cc32)C1	binding, competition with immobilised ligand	1 µM	100
c1cncc(-c2cccc(Nc3nccc(NC4CCCCC4)n3)c2)c1	binding, competition with immobilised ligand	10 µM	95
FC(F)(F)Oc1cccc(-c2cnc3ccc(-c4ccncc4)nn23)c1	cell-free assay, competition with immobilised ligand	5 µM	53
Cc1cnn2ncc(-c3ccnc(N(C)C)n3)c2c1	binding	1 µM	100
C[C@@]1(Cc2ccc(C#N)cc2)C(=O)N(c2cc(Cl)cc(Cl)c2)c2ncc(C(=O)NC3(c4nc(C5CCC5)no4)CC3)n21	cell-free assay, competition with immobilised ligand	1 µM	97
N[C@@H]1CCN(c2nccc(-c3cnn4ncccc34)n2)C1	binding	1 µM	95
C[C@@H]1CN(c2ccc3ncc(-c4ccc5[nH]nc(C6CC6)c5c4)n3n2)C[C@H](C)O1	binding, competition with immobilised ligand	0.5 µM	100
CN(C)c1ncc(F)c(-c2cnn3ncccc23)n1	binding	1 µM	96
COc1cnc(Nc2cccc(S(N)(=O)=O)c2)nc1N1CCN(c2ccccc2)C(=O)C1	binding, competition with immobilised ligand	1 µM	92
